Results as given in ChEMBL document CHEMBL2407050, “Wilsonols A-L, megastigmane sesquiterpenoids from the leaves of Cinnamomum wilsonii” (J Nat Prod, 2013).
The source made the active and inactive calls. Unless noted, the rule behind the calls is not given here.

system: B-cell; test: Inhibition of LPS-induced mouse B lymphocytes proliferation after 48 hrs by CCK-8 assay; format: functional; conditions: not given
Method in brief: (§1)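 Murine splenocytes, 2.5 × 10⁶ per well, co-treated with compounds at various concentrations plus ConA (5 μg/mL, T-cell stimulus) or LPS (B-cell stimulus). Cultured 48 h at 37 °C, 5% CO₂; CCK-8 added for the last 4 h, A450 read against a 600 nm reference. Triplicate means; change expressed relative to the stimulated positive control. >10% inhibition counted as active.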

Structure (SMILES)	inhibition
CC1=C(CC[C@@H](C)O)C(C)(C)C[C@H](O)[C@@H]1O	Active
C[C@@H](O)/C=C/[C@@]1(O)[C@@H](C)C[C@H](O)CC1(C)C	Active
COC(=O)/C=C(C)\C=C\[C@@]1(O)C(C)=CC(=O)CC1(C)C	inactive
C[C@H](O)CCC1=C(CO)C[C@@H](O)CC1(C)C	Active

system: A549; test: Selectivity index, ratio of IC50 for human BEAS2B cells to IC50 for human A549 cells; format: functional; conditions: not given
Method in brief: (§2)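 Ratio of the Beas-2B IC50 to the IC50 for each cancer line. Both IC50s come from the 48 h MTS viability assay with Reed–Muench calculation.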

Structure (SMILES)	Ratio IC50
CC1=C(CC[C@H](C)O)C(C)(C)C[C@H](O[C@@H]2O[C@H](CO)[C@@H](O)[C@H](O)[C@H]2O)C1	>16

system: not listed separately; test: Cytotoxicity against mouse B lymphocytes after 48 hrs by CCK-8 assay; conditions: b-cell
Method in brief: (§3)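 Splenocyte toxicity run without ConA or LPS at 5 × 10⁶ cells/200 μL/well. Cultured 48 h at 37 °C, 5% CO₂ with CCK-8 during the final 4 h; A450 read against a 600 nm reference. Viability (%) = compound OD450 / […] OD450 × 100.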

Structure (SMILES)	Activity
CC1=C(CC[C@@H](C)O)C(C)(C)C[C@H](O)[C@@H]1O	Non-toxic
CC(=O)/C=C/[C@@]1(O)[C@H](C)[C@H](O)[C@@H](O)CC1(C)C [WILSONOL C]	Non-toxic
C[C@@H](O)/C=C/[C@@]1(O)[C@@H](C)C[C@H](O)CC1(C)C	Non-toxic
C[C@H](O)/C=C/[C@@]1(O)[C@H](C)[C@H](O)[C@@H](O)CC1(C)C [WILSONOL A]	Non-toxic
CC1=C(CC[C@H](C)O)C(C)(C)C[C@H](O[C@@H]2O[C@H](CO)[C@@H](O)[C@H](O)[C@H]2O)C1	Non-toxic
C[C@@H]1[C@H](O)[C@@H](O)CC(C)(C)[C@@]1(O)/C=C/[C@@H](C)O [WILSONOL B]	Non-toxic
COC(=O)/C=C(C)\C=C\[C@@]1(O)C(C)=CC(=O)CC1(C)C	Non-toxic
C[C@H](O)CCC1=C(CO)C[C@@H](O)CC1(C)C	Non-toxic

system: T-cell; test: Inhibition of ConA-induced mouse T lymphocytes proliferation after 48 hrs by CCK-8 assay; format: functional; conditions: not given; method in brief: as §1

Structure (SMILES)	inhibition
C[C@@H](O)/C=C/[C@@]1(O)[C@@H](C)C[C@H](O)CC1(C)C	Active
C[C@H](O)/C=C/[C@@]1(O)[C@H](C)[C@H](O)[C@@H](O)CC1(C)C [WILSONOL A]	Active
C[C@@H]1[C@H](O)[C@@H](O)CC(C)(C)[C@@]1(O)/C=C/[C@@H](C)O [WILSONOL B]	Active
COC(=O)/C=C(C)\C=C\[C@@]1(O)C(C)=CC(=O)CC1(C)C	inactive
C[C@H](O)CCC1=C(CO)C[C@@H](O)CC1(C)C	Active

system: MCF7; test: Cytotoxicity against human MCF7 cells after 48 hrs by MTS assay; format: functional, cell-based; conditions: MCF7, 48 h
Method in brief: (§4)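 Cells grown in DMEM or RPMI-1640 with 10% FBS at 37 °C under 5% CO₂. Adherent cells plated 12 h before dosing; suspension cells plated at dosing, initial density 1 × 10⁵ cells/mL. MTS (5 mg/mL stock) added for 4 h at 37 °C, then SDS lysis and OD at 595 nm. IC50 by Reed–Muench.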

Structure (SMILES)	IC50 [µM]
CC1=C(CC[C@@H](C)O)C(C)(C)C[C@H](O)[C@@H]1O	> 10
CC(=O)/C=C/[C@@]1(O)[C@H](C)[C@H](O)[C@@H](O)CC1(C)C [WILSONOL C]	> 10
C[C@@H](O)/C=C/[C@@]1(O)[C@@H](C)C[C@H](O)CC1(C)C	> 10
C[C@H](O)/C=C/[C@@]1(O)[C@H](C)[C@H](O)[C@@H](O)CC1(C)C [WILSONOL A]	> 10
CC1=C(CC[C@H](C)O)C(C)(C)C[C@H](O[C@@H]2O[C@H](CO)[C@@H](O)[C@H](O)[C@H]2O)C1	3.4
C[C@@H]1[C@H](O)[C@@H](O)CC(C)(C)[C@@]1(O)/C=C/[C@@H](C)O [WILSONOL B]	> 10
COC(=O)/C=C(C)\C=C\[C@@]1(O)C(C)=CC(=O)CC1(C)C	> 10
C[C@H](O)CCC1=C(CO)C[C@@H](O)CC1(C)C	> 10

system: SMMC-7721; test: Cytotoxicity against human SMMC7721 cells after 48 hrs by MTS assay; format: functional, cell-based; conditions: SMMC-7721, 48 h; method in brief: as §4

Structure (SMILES)	IC50 [µM]
CC1=C(CC[C@@H](C)O)C(C)(C)C[C@H](O)[C@@H]1O	> 10
CC(=O)/C=C/[C@@]1(O)[C@H](C)[C@H](O)[C@@H](O)CC1(C)C [WILSONOL C]	> 10
C[C@@H](O)/C=C/[C@@]1(O)[C@@H](C)C[C@H](O)CC1(C)C	> 10
C[C@H](O)/C=C/[C@@]1(O)[C@H](C)[C@H](O)[C@@H](O)CC1(C)C [WILSONOL A]	> 10
CC1=C(CC[C@H](C)O)C(C)(C)C[C@H](O[C@@H]2O[C@H](CO)[C@@H](O)[C@H](O)[C@H]2O)C1	3.1
C[C@@H]1[C@H](O)[C@@H](O)CC(C)(C)[C@@]1(O)/C=C/[C@@H](C)O [WILSONOL B]	> 10
COC(=O)/C=C(C)\C=C\[C@@]1(O)C(C)=CC(=O)CC1(C)C	> 10
C[C@H](O)CCC1=C(CO)C[C@@H](O)CC1(C)C	> 10

system: SMMC-7721; test: Selectivity index, ratio of IC50 for human BEAS2B cells to IC50 for human SMMC7721 cells; format: functional; conditions: not given; method in brief: as §2

Structure (SMILES)	Ratio IC50
CC1=C(CC[C@H](C)O)C(C)(C)C[C@H](O[C@@H]2O[C@H](CO)[C@@H](O)[C@H](O)[C@H]2O)C1	>16

system: not listed separately; test: Selectivity index, ratio of IC50 for human BEAS2B cells to IC50 for human SW480 cells; format: functional; conditions: not given; method in brief: as §2

Structure (SMILES)	Ratio IC50
CC1=C(CC[C@H](C)O)C(C)(C)C[C@H](O[C@@H]2O[C@H](CO)[C@@H](O)[C@H](O)[C@H]2O)C1	>16

system: HL-60; test: Cytotoxicity against human HL60 cells after 48 hrs by MTS assay; format: functional, cell-based; conditions: HL-60, 48 h; method in brief: as §4

Structure (SMILES)	IC50 [µM]
CC1=C(CC[C@@H](C)O)C(C)(C)C[C@H](O)[C@@H]1O	> 10
CC(=O)/C=C/[C@@]1(O)[C@H](C)[C@H](O)[C@@H](O)CC1(C)C [WILSONOL C]	> 10
C[C@@H](O)/C=C/[C@@]1(O)[C@@H](C)C[C@H](O)CC1(C)C	> 10
C[C@H](O)/C=C/[C@@]1(O)[C@H](C)[C@H](O)[C@@H](O)CC1(C)C [WILSONOL A]	> 10
CC1=C(CC[C@H](C)O)C(C)(C)C[C@H](O[C@@H]2O[C@H](CO)[C@@H](O)[C@H](O)[C@H]2O)C1	5
C[C@@H]1[C@H](O)[C@@H](O)CC(C)(C)[C@@]1(O)/C=C/[C@@H](C)O [WILSONOL B]	> 10
COC(=O)/C=C(C)\C=C\[C@@]1(O)C(C)=CC(=O)CC1(C)C	> 10
C[C@H](O)CCC1=C(CO)C[C@@H](O)CC1(C)C	> 10

system: SW480; test: Cytotoxicity against human SW480 cells after 48 hrs by MTS assay; format: functional, cell-based; conditions: SW480, 48 h; method in brief: as §4

Structure (SMILES)	IC50 [µM]
CC1=C(CC[C@@H](C)O)C(C)(C)C[C@H](O)[C@@H]1O	> 10
CC(=O)/C=C/[C@@]1(O)[C@H](C)[C@H](O)[C@@H](O)CC1(C)C [WILSONOL C]	> 10
C[C@@H](O)/C=C/[C@@]1(O)[C@@H](C)C[C@H](O)CC1(C)C	> 10
C[C@H](O)/C=C/[C@@]1(O)[C@H](C)[C@H](O)[C@@H](O)CC1(C)C [WILSONOL A]	> 10
CC1=C(CC[C@H](C)O)C(C)(C)C[C@H](O[C@@H]2O[C@H](CO)[C@@H](O)[C@H](O)[C@H]2O)C1	12
C[C@@H]1[C@H](O)[C@@H](O)CC(C)(C)[C@@]1(O)/C=C/[C@@H](C)O [WILSONOL B]	> 10
COC(=O)/C=C(C)\C=C\[C@@]1(O)C(C)=CC(=O)CC1(C)C	> 10
C[C@H](O)CCC1=C(CO)C[C@@H](O)CC1(C)C	> 10

system: not listed separately; test: Cytotoxicity against human BEAS2B cells after 48 hrs by MTS assay; format: cell-based; conditions: beas-2b; method in brief: as §4

Structure (SMILES)	Activity
CC1=C(CC[C@H](C)O)C(C)(C)C[C@H](O[C@@H]2O[C@H](CO)[C@@H](O)[C@H](O)[C@H]2O)C1	Non-toxic

system: MCF7; test: Selectivity index, ratio of IC50 for human BEAS2B cells to IC50 for human MCF7 cells; format: functional; conditions: not given; method in brief: as §2

Structure (SMILES)	Ratio IC50
CC1=C(CC[C@H](C)O)C(C)(C)C[C@H](O[C@@H]2O[C@H](CO)[C@@H](O)[C@H](O)[C@H]2O)C1	>16

system: A549; test: Cytotoxicity against human A549 cells after 48 hrs by MTS assay; format: functional, cell-based; conditions: A549, 48 h; method in brief: as §4

Structure (SMILES)	IC50 [µM]
CC1=C(CC[C@@H](C)O)C(C)(C)C[C@H](O)[C@@H]1O	> 10
CC(=O)/C=C/[C@@]1(O)[C@H](C)[C@H](O)[C@@H](O)CC1(C)C [WILSONOL C]	> 10
C[C@@H](O)/C=C/[C@@]1(O)[C@@H](C)C[C@H](O)CC1(C)C	> 10
C[C@H](O)/C=C/[C@@]1(O)[C@H](C)[C@H](O)[C@@H](O)CC1(C)C [WILSONOL A]	> 10
CC1=C(CC[C@H](C)O)C(C)(C)C[C@H](O[C@@H]2O[C@H](CO)[C@@H](O)[C@H](O)[C@H]2O)C1	2.5
C[C@@H]1[C@H](O)[C@@H](O)CC(C)(C)[C@@]1(O)/C=C/[C@@H](C)O [WILSONOL B]	> 10
COC(=O)/C=C(C)\C=C\[C@@]1(O)C(C)=CC(=O)CC1(C)C	> 10
C[C@H](O)CCC1=C(CO)C[C@@H](O)CC1(C)C	> 10

system: not listed separately; test: Cytotoxicity against mouse T lymphocytes after 48 hrs by CCK-8 assay; conditions: t-cell; method in brief: as §3

Structure (SMILES)	Activity
CC1=C(CC[C@@H](C)O)C(C)(C)C[C@H](O)[C@@H]1O	Non-toxic
CC(=O)/C=C/[C@@]1(O)[C@H](C)[C@H](O)[C@@H](O)CC1(C)C [WILSONOL C]	Non-toxic
C[C@@H](O)/C=C/[C@@]1(O)[C@@H](C)C[C@H](O)CC1(C)C	Non-toxic
C[C@H](O)/C=C/[C@@]1(O)[C@H](C)[C@H](O)[C@@H](O)CC1(C)C [WILSONOL A]	Non-toxic
CC1=C(CC[C@H](C)O)C(C)(C)C[C@H](O[C@@H]2O[C@H](CO)[C@@H](O)[C@H](O)[C@H]2O)C1	Non-toxic
C[C@@H]1[C@H](O)[C@@H](O)CC(C)(C)[C@@]1(O)/C=C/[C@@H](C)O [WILSONOL B]	Non-toxic
COC(=O)/C=C(C)\C=C\[C@@]1(O)C(C)=CC(=O)CC1(C)C	Non-toxic
C[C@H](O)CCC1=C(CO)C[C@@H](O)CC1(C)C	Non-toxic

system: not listed separately; test: Selectivity index, ratio of IC50 for human BEAS2B cells to IC50 for human HL60 cells; format: functional; conditions: not given; method in brief: as §2

Structure (SMILES)	Ratio IC50
CC1=C(CC[C@H](C)O)C(C)(C)C[C@H](O[C@@H]2O[C@H](CO)[C@@H](O)[C@H](O)[C@H]2O)C1	>16
